Data on four molecules can be found in ChEMBL document CHEMBL4414560, “Goniolanceolatins A-H, Cytotoxic Bis-styryllactones from Goniothalamus lanceolatus” (J Nat Prod, 2019).

Assay [1] has as its system SW48. The experiment in a line: Cytotoxicity against human SW48 cells assessed as reduction in cell viability incubated fpr 72 hrs by celltiter-glo luminescent cell viability assay. Conditions: SW48, 72 h. Format: functional, cell-based. In short, it runs like this:
(§1)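 Cell lines from ATCC, grown in RPMI-1640 with 10% FBS, 100 IU/mL penicillin and 100 μg/mL streptomycin at 37 °C, 5% CO2. Seeded for 24 h, then exposed to compound for 72 h. Viability read by CellTiter-Glo luminescence. IC50 is the concentration killing 50% of cells, reported as mean ± S.D. of at least three independent experiments. Cisplatin-treated cells served for validation.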

For assay [2], the system named is Caco-2. The experiment in a line: Cytotoxicity against human Caco2 cells assessed as reduction in cell viability incubated fpr 72 hrs by celltiter-glo luminescent cell viability assay. Format: functional, cell-based. Particulars: Caco-2, 72 h. In short, it runs like this:
as §1
For orientation: ATP-based viability assays read luminescence as a measure of living cells.

In assay [3] the test system is HCT-116. Nature of the assay: Cytotoxicity against human HCT116 cells assessed as reduction in cell viability incubated fpr 72 hrs by celltiter-glo luminescent cell viability assay. Format: functional, cell-based. Particulars: HCT-116, 72 h. The method in brief:
as §1

Assay [4] deals with Calu-1. The experiment in a line: Cytotoxicity against human Calu1 cells assessed as reduction in cell viability incubated fpr 72 hrs by celltiter-glo luminescent cell viability assay. It counts as functional, cell-based. Particulars: Calu-1, 72 h. In short, it runs like this: as §1
In assay [5] the test system is NCI-H1299. The experiment in a line: Cytotoxicity against human NCI-H1299 cells assessed as reduction in cell viability incubated fpr 72 hrs by celltiter-glo luminescent cell viability assay. Format: functional, cell-based. Particulars: NCI-H1299, 72 h. The method in brief:
(§2)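 Lung cancer lines received as gifts from the National Cancer Institute, Selangor, Malaysia, incubated at 37 °C, 5% CO2. Cells plated for 24 h, then drug-exposed for 72 h. Luminescent CellTiter-Glo viability read-out. IC50 is the concentration killing 50% of cells, reported as mean ± S.D. from at least three independent experiments. Cisplatin-treated cells used for validation.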

Assay [6] has as its system A549. The experiment in a line: Cytotoxicity against human A549 cells assessed as reduction in cell viability incubated fpr 72 hrs by celltiter-glo luminescent cell viability assay. It counts as functional, cell-based. Conditions: A549, 72 h. The method in brief: as §1
The subject of assay [7] is NCI-H23. The experiment in a line: Cytotoxicity against human NCI-H23 cells assessed as reduction in cell viability incubated fpr 72 hrs by celltiter-glo luminescent cell viability assay. Conditions: NCI-H23, 72 h. Format: functional, cell-based. The method in brief: as §2
In assay [8] the test system is MRC5. Nature of the assay: Cytotoxicity against human MRC5 cells assessed as reduction in cell viability incubated fpr 72 hrs by celltiter-glo luminescent cell viability assay. Conditions: MRC5, 72 h. Format: cell-based. In short, it runs like this:
as §1

Assay [9] deals with CCD-841CoN. The experiment in a line: Cytotoxicity against human CCD-841-CoN cells assessed as reduction in cell viability incubated fpr 72 hrs by celltiter-glo luminescent cell viability assay. It counts as cell-based. The method in brief:
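Noncancerous colorectal CCD 841 CoN cells kept in DMEM with 20% FBS, 100 IU/mL penicillin and 100 μg/mL streptomycin at 37 °C, 5% CO2. Plated 24 h, then treated 72 h. Viability by CellTiter-Glo luminescence. IC50 is the 50%-kill concentration, given as mean ± S.D. from at least three independent experiments. Cisplatin used for validation.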

For assay [10], the system named is HCC 2998. The experiment in a line: Cytotoxicity against human HCC2998 cells assessed as reduction in cell viability incubated fpr 72 hrs by celltiter-glo luminescent cell viability assay. It counts as functional, cell-based. Particulars: HCC 2998, 72 h. The method in brief:
as §1

A word on the IC50: it is the point on the concentration scale where inhibition reaches its midpoint. `O=C1C=CC[C@@H]([C@H](O)[C@H](O[C@@H](c2ccccc2)[C@@H](O)[C@@H]2CC=CC(=O)O2)c2ccccc2)O1`: the half-inhibitory concentration (IC50) in assay [1] is 4.1 µM; in assay [2], more than 10 µM; in assay [3], 5.9 µM; in [4] it was 5.4 µM; in [5], 7.1 µM; in assay [6] it was 7.8 µM. For the same molecule, the IC50 in assay [7] is 3.2 µM; in assay [8], more than 100 µM; in [9], more than 100 µM; in assay [10] it was 2.9 µM.

Turning to `CC(=O)O[C@@H]([C@@H]1CC=CC(=O)O1)[C@H](O[C@@H](c1ccccc1)[C@@H](O)[C@@H]1CC=CC(=O)O1)c1ccccc1`, the half-maximal inhibitory concentration (IC50) in assay [1] was found to be 4.1 µM; in [2], 7 µM; in assay [3], 4.1 µM; in assay [4], 2.2 µM; in assay [5], 4.6 µM; in assay [6], 6.4 µM. Also, the IC50 in assay [7] was 2.6 µM; in [8], more than 100 µM; in [9] it was more than 100 µM; in [10] it was more than 10 µM.

Take `O=C1C=CC[C@@H]([C@H](O)[C@@H](O[C@H]([C@@H]2CC=CC(=O)O2)[C@@H](O)c2ccccc2)c2ccccc2)O1`: the concentration for half-maximal inhibition (IC50) is 5.5 µM in [1]; more than 10 µM in assay [2]; 8 µM in assay [3]; 7.5 µM in assay [4]; 9.5 µM in [5]; more than 10 µM in assay [6]. The IC50 in [7] was 5.2 µM; in assay [8], more than 100 µM; in assay [9], more than 100 µM; in assay [10], more than 10 µM.

With `CC(=O)O[C@@H](c1ccccc1)[C@@H](O[C@@H]1[C@@H]2C[C@@H](CC(=O)O2)O[C@H]1c1ccccc1)[C@@H]1CC=CC(=O)O1`, the IC50 in assay [1] was more than 10 µM; in assay [2], more than 10 µM; in [3], 9.5 µM; in assay [4], more than 10 µM; in assay [5], more than 10 µM; in assay [6] it was more than 10 µM. Moreover, the IC50 in [7] was 9.3 µM; in assay [8], more than 100 µM; in assay [9], more than 100 µM; in assay [10] it was more than 10 µM.
